STEP block = inhibitors of human striatal-enriched phosphatase STEP. inhibition, % at 20 µM. AID 588621. actives 0.25% (n = 360,000). P54829. recombinant STEP, OMFP fluorogenic substrate, fluorescence;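 active = inhibition at 20 µM, scaled per plate between control wells, above about 37%, limit read from the data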
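Assay system: isolated STEP enzyme / Timing: 20 min at room temperature, dark / Doses: 20 µM, 1% DMSO / Technique: fluorescence intensity, excitation 480 nm, emission 540 nm / Reagent: fluorogenic phosphatase substrate OMFP at 25 µM final / Measure: percent inhibition scaled to no-enzyme and uninhibited-enzyme controls, plate-pattern corrected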
Scp1 inh = Scp-1 (human) phosphatase inhibition; Q9GZU7; Recombinant Scp1, phosphopeptide, malachite green phosphate absorbance; inhibition, % at 20 µM; actives 0.88% (n = 340,000); AID 493091;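 active = inhibition above about 50% at 20 µM, limit read from the data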
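Material – SCP-1 phosphatase catalytic domain, residues 76-261 · Buffer or medium – Acidic Tris acetate buffer with magnesium and detergent · Also added – Phospho 17-mer peptide substrate · Compound – single 20 µM dose, 1% DMSO · Times – 45 min room-temperature reaction, 5 min colour, 30 min stabiliser · Technique – Phosphate-binding colour reagent, absorbance read at 630 nm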
DNMT1 block = inhibitors of human DNMT1; DNMT1 molecular beacon, Hinp1I cleavage, fluorescence; inhibition (reported as % activation of signal), % at 10 µM; actives 0.83% (n = 360,000); AID 588458; in the data active = inhibition above about 50%
SUMO1-SIM PPI = modulators of human SUMO1-mediated protein-protein interactions; P63165; actives 0.33% (n = 360,000); SUMO1 binding to a labelled peptide, TR-FRET, 1 h; inhibition, % at 20 µM; in the data active = inhibition above about 37%
LMPTP inh = blocks human LMPTP phosphatase. P24666. recombinant LMPTP-A, OMFP fluorogenic substrate, fluorescence intensity. inhibition, % at 20 µM. actives 0.22% (n = 360,000);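 active = compounds that cut the enzyme signal by at least half of the control window in the single-dose screen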
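Assay system: LMPTP-A phosphatase enzyme | Input: 0.625 nM enzyme | Also added: Fluorogenic phosphatase substrate OMFP at 400 µM final | Compound dosing: One test concentration per compound, 20 µM, with 3% DMSO overall | Schedule: 50 min enzyme reaction at room temperature, protected from light | Signal: Fluorescence intensity | Benchmarks: no-enzyme and uninhibited controls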
HKDC1 inhibitor = inhibitors of human hexokinase HKDC1. actives 0.16% (n = 340,000). Q2TB90. inhibition, % at 20 µM. recombinant HKDC1, G6PDH/diaphorase resazurin coupled fluorescence;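 active = inhibition above about 35% when tested at 20 µM, limit read from the data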
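Assay system: recombinant HKDC1 hexokinase; detection: coupled resazurin fluorescence, excitation 525 nm, emission 613 nm; benchmarks: DMSO-plus-enzyme-mix negative control, buffer-substituted positive control; compound dosing: single 20 µM dose; schedule: 90 min at room temperature in dark; also added: glucose plus 1 mM ATP as hexokinase substrates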
Numbers stand for hits; n = inactive; x = no result shown; + = active, no number. The list is not random: actives were taken first. Their share in the collection is about 1.8%.

SMILES	STEP block	Scp1 inh	DNMT1 block	SUMO1-SIM PPI	LMPTP inh	HKDC1 inhibitor
CC(NCC(=O)NCC(=O)Nc1ccc(F)cc1)c1cccc(C(F)(F)F)c1 (stereo not drawn)	n	n	n	n	n	n
COc1ccc(NS(=O)(=O)c2ccc(C(=O)NCC3(N4CCOCC4)CCCCC3)cc2)cc1	n	n	n	40	n	n
COc1ccc2[nH]c3c(c2c1)CCN1C(=O)N([C@@H](C)C(=O)NC2CCN(Cc4ccccc4)CC2)C(=O)[C@]31C	n	n	n	n	n	n
Cc1ccc(C2CC(=O)N3CN(c4ccc(Br)cc4)CSC3=C2C#N)o1 (stereo not drawn)	n	n	101	n	n	n
CSCCC(NS(=O)(=O)c1ccc2c(c1)oc(=O)n2C)C(=O)NC1CCN(Cc2ccccc2)CC1 (stereo not drawn)	n	n	n	n	n	n
COc1ccc(C2=Nc3ccccc3NC(=O)C2N(C(=O)c2ccnc3ccccc23)c2ccccc2)cc1 (stereo not drawn)	n	x	n	n	n	x
CCOc1ccc(C(C)=O)cc1N1C(=O)C2C3C=CC(O3)C2C1=O (stereo not drawn)	n	n	n	n	n	n
Cc1cc(C)cc(NC(=O)c2ccc(NC(=O)c3ccco3)cc2)c1	n	n	n	n	n	n
O=[N+]([O-])c1cc([N+](=O)[O-])c2oc(-c3ccccc3)c(Br)c2c1O	n	n	n	43	n	n
O=C(O)CCCN1C(=O)/C(=C/c2ccc(-c3nc4ccccc4s3)o2)SC1=S	62	59	104	n	n	n
COc1ccc(CCNC(=O)c2ccc3nc(-c4ccco4)c(-c4ccco4)nc3c2)cc1OC	n	89	98	47	64	n
Cc1ccc2nc3c(cc(C(=O)NCCc4ccccc4)c(=N)n3CCN3CCOCC3)c(=O)n2c1	n	n	n	n	n	n
CCCc1nn2c(=O)cc(COc3ccc(NC(=O)c4ccco4)cc3)nc2s1	n	n	n	66.0	n	n
N=C1S/C(=C\c2ccc(-c3cccc(Cl)c3)o2)C(=O)N1c1nccs1	n	n	112	n	n	n
Cc1ccc2nc3c(cc(C(=O)NCc4ccccc4)c(=N)n3CCCn3ccnc3)c(=O)n2c1	n	n	n	n	57	n
CCN1C(=O)/C(=C\c2cn(-c3ccccc3)nc2-c2cccnc2)SC1=S	n	n	53	n	n	n
O=c1oc2cc(O)ccc2cc1-c1nc2c(s1)CCc1ccccc1-2	n	n	+	n	n	n
C/C(=N\S(=O)(=O)c1ccc(C)cc1)N(C)C	n	n	n	45	n	n
COc1ccc(NC(=O)c2cc(-c3ccncc3)nc3ccc(Br)cc23)cc1OC	n	n	n	n	n	n
Cc1cc(S(=O)(=O)Nc2nc(CN3CCOCC3)nc3sc4c(c23)CCC4)ccc1F	n	n	n	n	n	n
CN(Cc1ccccc1)C(=O)c1cccc(NC(=O)Cc2ccc(NC(=O)C3CCN(C(=O)C4CCCCC4)CC3)cc2)c1	n	n	n	n	n	n
COc1nc(Nc2nc3ccccc3c(=O)[nH]2)nc2ccc(C)cc12	n	n	n	47	n	n
COc1ccc(C(=O)NCCN(C)C)c2nc3ccccc3cc12	n	n	56.3	n	n	n
O=C(O)CCCCCN1C(=O)/C(=C\c2ccc(-c3ccc(Cl)cc3)o2)SC1=S	n	89	n	70	79	n
O=C(Nc1ccccn1)c1cc2ccccc2cc1O	n	n	n	n	n	n
SMILES	STEP block	Scp1 inh	DNMT1 block	SUMO1-SIM PPI	LMPTP inh	HKDC1 inhibitor
CC(/C=C1\N=C(SCc2ccccc2Cl)SC1=O)=C\c1ccccc1	n	n	101	n	n	n
N/C(=N\NC(=O)c1ccc(F)cc1)c1cc2ccccc2oc1=O	n	n	n	n	n	n
Nc1ccc(C(=O)O)c(O)c1	n	n	n	n	n	n
Nn1c(SCC(=O)NC(=O)Nc2ccc3c(c2)OCCO3)nnc1C1CC1	n	n	n	n	n	n
CCc1ccccc1N(CC(=O)NC1CCCCC1)C(=O)CCCC(=O)Nc1ccccn1	n	n	n	n	n	n
COCCOC(=O)c1[nH]c2c(c1C)C(=O)CC(c1ccc(F)cc1)C2 (stereo not drawn)	n	n	n	n	n	n
C(=C\c1nc(N2CCCCCC2)c2ccccc2n1)/c1ccccc1	n	n	n	n	56	n
COc1ccccc1N(C(=O)CCl)c1cn(C(C)=O)c2ccccc12	n	n	n	n	n	n
Cn1c(N)c(C(=O)COC(=O)Cc2cccs2)c(=O)n(C)c1=O	n	n	n	n	n	n
Cc1[nH]c2ccccc2c1C(=O)COC(=O)C1CC(=O)N(Cc2ccco2)C1 (stereo not drawn)	n	n	n	n	n	n
O=C1c2ccccc2C(=O)c2c([N+](=O)[O-])ccc(O)c21	n	67	n	n	n	n
CCN(CC)CCNC(=O)C(C)c1nn(CC)c(=O)c2ccccc12 (stereo not drawn)	n	n	n	n	n	n
O=C(CSc1nnc(NC2CCCCC2)s1)Nc1ccc2c(c1)C(=O)c1ccccc1C2=O	n	n	n	n	n	n
CCCCN(C(=O)C1CCCC1)C1CCS(=O)(=O)C1 (stereo not drawn)	n	n	n	n	n	n
CCOC(=O)/C(C)=C1\NC(C)(C)Cc2ccccc21	n	100.8	n	n	n	n
CCCC(C)C(=O)Nc1nc(C)c(-c2csc(Nc3cc(Cl)ccc3C)n2)s1 (stereo not drawn)	n	n	n	78	n	n
COc1ccc2nc(C)cc(N/N=C/c3ccccc3)c2c1	n	n	67.1	n	n	n
C/C(=N\S(=O)(=O)c1ccc(C)cc1)N1CCCCC1	n	n	n	n	n	n
COc1cc(NC(=O)CSc2ncnc3sc4c(c23)CCCC4)c(C(=O)O)cc1OC	96	n	n	n	n	n
CCOC(=O)N1CCN(c2cc(NCCC(=O)O)c3c4c(onc24)-c2ccccc2C3=O)CC1	n	75.8	67.2	43.6	n	37.1
Cn1c(=O)c2c([nH]c(=S)n2Cc2ccc(Cl)cc2)n(C)c1=O	n	n	n	n	n	n
Cc1ccc(CNc2nc3c([nH]2)c(=O)n(C)c(=O)n3C)cc1	n	n	n	49.7	n	n
N=c1c(C(=O)NCc2ccco2)cc2c(=O)n3ccccc3nc2n1Cc1ccccc1	n	n	75	n	59	n
O=C(Nc1ccc(Cl)cc1)c1csc(COCCO)n1	n	x	n	n	n	x
O=C(/C=C/c1ccccc1)c1cc(Br)ccc(=O)c1O	n	n	61	n	n	n
O=C(Nc1ccc2oc(=O)ccc2c1)c1ccc(-c2ccc(Cl)cc2)o1	n	n	n	n	n	n
NCCCC(=O)O	n	n	n	n	n	n
